Measurements taken from ChEMBL document CHEMBL5653631, “A Potent and Selective ULK1 Inhibitor Suppresses Autophagy and Sensitizes Cancer Cells to Nutrient Stress” (iScience, 2018).

Tests used:
[1] = target: Tyrosine-protein kinase Blk (Homo sapiens) (UniProt P51451); test: Inhibition of human recombinant BLK at 40 nM in presence of ATP by radiometric assay relative to control
In short: (§1)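 Part of a radiometric in vitro activity panel of 327 recombinant human kinases. Each kinase was tested in duplicate at one inhibitor concentration. Activity remaining was expressed as a percentage of the vehicle control, and percent inhibition was taken as 100 minus that value.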

[2] = target: T1, Tyrosine-protein kinase receptor TYRO3 (Homo sapiens) (UniProt Q06418); test: Inhibition of human recombinant TYRO3 at 40 nM in presence of ATP by radiometric assay relative to control
T1 sequence (whole entry): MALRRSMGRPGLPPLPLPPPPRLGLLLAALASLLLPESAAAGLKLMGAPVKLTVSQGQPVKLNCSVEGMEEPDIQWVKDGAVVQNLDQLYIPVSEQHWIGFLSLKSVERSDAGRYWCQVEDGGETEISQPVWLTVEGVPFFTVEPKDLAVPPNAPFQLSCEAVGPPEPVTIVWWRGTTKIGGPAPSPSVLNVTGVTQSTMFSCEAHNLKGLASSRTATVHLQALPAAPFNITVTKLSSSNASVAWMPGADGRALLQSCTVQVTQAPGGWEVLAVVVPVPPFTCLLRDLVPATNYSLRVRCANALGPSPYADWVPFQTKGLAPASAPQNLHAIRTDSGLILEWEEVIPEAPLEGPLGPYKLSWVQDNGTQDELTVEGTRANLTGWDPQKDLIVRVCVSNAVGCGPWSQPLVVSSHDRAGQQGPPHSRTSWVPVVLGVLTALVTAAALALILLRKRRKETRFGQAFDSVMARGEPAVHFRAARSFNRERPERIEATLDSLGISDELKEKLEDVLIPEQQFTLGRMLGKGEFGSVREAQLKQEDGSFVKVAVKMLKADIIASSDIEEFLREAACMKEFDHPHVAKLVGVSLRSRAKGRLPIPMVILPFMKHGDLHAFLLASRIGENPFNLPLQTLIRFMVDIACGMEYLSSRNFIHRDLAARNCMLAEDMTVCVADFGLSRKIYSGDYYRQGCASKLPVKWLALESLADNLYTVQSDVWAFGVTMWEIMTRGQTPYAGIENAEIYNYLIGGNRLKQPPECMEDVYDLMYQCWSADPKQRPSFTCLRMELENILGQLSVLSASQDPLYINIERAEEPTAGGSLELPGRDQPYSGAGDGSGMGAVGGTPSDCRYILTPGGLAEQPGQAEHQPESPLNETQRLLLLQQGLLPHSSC

[3] = target: Cyclin-dependent kinase 9 (Homo sapiens) (UniProt P50750); test: Inhibition of human recombinant CDK9 at 40 nM in presence of ATP by radiometric assay relative to control
Cyclin-dependent kinase 9 (Homo sapiens), sequence (P50750 whole entry): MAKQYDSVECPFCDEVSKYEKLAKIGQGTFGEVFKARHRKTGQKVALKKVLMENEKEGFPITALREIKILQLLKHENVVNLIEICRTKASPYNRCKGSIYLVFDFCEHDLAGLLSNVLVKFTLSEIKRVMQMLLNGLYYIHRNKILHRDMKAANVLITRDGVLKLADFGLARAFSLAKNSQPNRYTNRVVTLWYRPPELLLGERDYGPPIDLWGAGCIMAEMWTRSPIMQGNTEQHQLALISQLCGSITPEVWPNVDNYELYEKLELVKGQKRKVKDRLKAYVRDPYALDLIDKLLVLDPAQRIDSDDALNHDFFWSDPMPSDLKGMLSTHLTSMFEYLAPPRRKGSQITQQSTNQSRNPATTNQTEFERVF

[4] = target: Receptor tyrosine-protein kinase erbB-2 (Homo sapiens) (UniProt P04626); test: Inhibition of human recombinant ErbB2 at 40 nM related to control ULK1
Receptor tyrosine-protein kinase erbB-2 (Homo sapiens), sequence (P04626 whole entry): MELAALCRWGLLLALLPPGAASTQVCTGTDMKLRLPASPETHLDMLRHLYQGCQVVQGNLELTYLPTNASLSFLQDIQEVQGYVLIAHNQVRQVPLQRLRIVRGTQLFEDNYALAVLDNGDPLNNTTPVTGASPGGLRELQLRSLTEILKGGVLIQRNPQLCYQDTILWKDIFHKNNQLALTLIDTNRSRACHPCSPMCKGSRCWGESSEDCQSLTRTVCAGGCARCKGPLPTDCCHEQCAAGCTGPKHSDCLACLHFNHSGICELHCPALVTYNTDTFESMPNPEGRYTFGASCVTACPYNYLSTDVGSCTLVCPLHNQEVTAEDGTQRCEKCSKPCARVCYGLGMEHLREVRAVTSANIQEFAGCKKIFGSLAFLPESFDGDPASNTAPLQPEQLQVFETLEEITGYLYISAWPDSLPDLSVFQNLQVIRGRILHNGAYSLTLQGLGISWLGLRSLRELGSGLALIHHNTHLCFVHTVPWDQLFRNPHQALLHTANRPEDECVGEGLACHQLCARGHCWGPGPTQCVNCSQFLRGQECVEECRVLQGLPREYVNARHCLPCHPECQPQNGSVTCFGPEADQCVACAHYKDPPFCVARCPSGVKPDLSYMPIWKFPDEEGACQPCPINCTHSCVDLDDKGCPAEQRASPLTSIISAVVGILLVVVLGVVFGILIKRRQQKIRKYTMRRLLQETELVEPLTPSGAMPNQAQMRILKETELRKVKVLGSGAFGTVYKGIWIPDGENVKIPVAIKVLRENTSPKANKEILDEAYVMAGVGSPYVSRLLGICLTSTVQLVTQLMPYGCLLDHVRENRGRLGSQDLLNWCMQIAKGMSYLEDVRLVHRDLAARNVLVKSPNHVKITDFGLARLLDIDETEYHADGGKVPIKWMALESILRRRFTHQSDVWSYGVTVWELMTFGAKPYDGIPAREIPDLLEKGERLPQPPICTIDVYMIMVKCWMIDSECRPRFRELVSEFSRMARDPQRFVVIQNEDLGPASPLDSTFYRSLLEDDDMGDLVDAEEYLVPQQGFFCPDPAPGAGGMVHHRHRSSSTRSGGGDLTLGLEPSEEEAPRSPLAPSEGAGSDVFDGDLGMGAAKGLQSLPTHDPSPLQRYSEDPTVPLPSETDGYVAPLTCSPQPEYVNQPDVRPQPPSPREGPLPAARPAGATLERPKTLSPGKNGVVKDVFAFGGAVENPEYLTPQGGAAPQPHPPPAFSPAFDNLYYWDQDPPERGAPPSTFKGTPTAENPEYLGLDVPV

[5] = target: T2, Beta-adrenergic receptor kinase 1 (Homo sapiens) (UniProt P25098); test: Inhibition of human recombinant BARK1 at 15 nM in presence of ATP by radiometric assay relative to control; in short: as §1
T2 sequence (whole entry): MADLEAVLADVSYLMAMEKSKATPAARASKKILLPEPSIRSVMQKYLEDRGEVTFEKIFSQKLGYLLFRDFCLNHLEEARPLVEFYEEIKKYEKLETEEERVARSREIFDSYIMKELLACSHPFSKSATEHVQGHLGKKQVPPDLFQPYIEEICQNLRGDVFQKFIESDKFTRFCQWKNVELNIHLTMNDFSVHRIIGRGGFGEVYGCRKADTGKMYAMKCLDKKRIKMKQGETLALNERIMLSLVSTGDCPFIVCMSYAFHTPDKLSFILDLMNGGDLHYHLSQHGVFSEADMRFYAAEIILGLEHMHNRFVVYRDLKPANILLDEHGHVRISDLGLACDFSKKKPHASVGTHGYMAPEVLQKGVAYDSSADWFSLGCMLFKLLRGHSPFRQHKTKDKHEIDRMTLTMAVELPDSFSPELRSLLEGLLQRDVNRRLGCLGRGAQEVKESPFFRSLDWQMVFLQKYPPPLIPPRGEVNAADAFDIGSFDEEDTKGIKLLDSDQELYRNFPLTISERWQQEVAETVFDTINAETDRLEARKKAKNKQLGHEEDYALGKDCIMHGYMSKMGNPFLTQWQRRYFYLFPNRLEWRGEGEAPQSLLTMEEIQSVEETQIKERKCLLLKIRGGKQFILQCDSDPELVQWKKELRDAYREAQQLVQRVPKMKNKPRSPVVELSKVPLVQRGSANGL

[6] = target: Serine/threonine-protein kinase PLK3 (Homo sapiens) (UniProt Q9H4B4); test: Inhibition of human recombinant PLK3 at 15 nM related to control ULK1
Serine/threonine-protein kinase PLK3 (Homo sapiens), sequence (Q9H4B4 whole entry, looked up): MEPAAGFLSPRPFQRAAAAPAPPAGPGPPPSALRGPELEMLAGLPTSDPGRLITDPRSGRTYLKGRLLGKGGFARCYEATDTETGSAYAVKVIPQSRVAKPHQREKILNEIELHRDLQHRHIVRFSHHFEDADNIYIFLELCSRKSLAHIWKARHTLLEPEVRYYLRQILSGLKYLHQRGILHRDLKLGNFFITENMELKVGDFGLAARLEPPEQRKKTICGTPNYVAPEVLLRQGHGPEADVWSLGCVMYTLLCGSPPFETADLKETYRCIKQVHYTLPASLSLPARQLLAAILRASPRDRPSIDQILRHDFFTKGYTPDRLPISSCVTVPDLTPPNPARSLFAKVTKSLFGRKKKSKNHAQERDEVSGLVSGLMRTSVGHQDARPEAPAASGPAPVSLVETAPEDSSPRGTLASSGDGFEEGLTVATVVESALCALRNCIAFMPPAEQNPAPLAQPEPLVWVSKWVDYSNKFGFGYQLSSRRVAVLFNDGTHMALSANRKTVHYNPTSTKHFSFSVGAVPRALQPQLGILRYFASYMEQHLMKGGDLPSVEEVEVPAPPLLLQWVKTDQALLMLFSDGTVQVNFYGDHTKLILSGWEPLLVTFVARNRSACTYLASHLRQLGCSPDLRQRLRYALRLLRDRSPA

[7] = target: Cyclin-dependent kinase-like 1 (Homo sapiens) (UniProt Q00532); test: Inhibition of human recombinant CDKL1 at 15 nM in presence of ATP by radiometric assay relative to control
Cyclin-dependent kinase-like 1 (Homo sapiens), sequence (Q00532 whole entry): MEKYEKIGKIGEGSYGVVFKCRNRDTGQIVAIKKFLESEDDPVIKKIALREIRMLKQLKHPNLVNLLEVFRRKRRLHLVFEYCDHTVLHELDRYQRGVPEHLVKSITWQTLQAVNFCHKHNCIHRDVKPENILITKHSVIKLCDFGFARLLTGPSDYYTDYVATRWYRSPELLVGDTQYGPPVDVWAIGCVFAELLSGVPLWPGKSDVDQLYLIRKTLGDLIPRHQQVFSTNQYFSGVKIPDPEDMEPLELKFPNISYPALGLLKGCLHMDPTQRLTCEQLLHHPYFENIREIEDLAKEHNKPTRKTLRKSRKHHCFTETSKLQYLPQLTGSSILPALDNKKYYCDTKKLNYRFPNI

[8] = target: High affinity nerve growth factor receptor (Homo sapiens) (UniProt P04629); test: Inhibition of human recombinant TRKA at 15 nM in presence of ATP by radiometric assay relative to control
High affinity nerve growth factor receptor (Homo sapiens), sequence (P04629 33-796 limits assumed): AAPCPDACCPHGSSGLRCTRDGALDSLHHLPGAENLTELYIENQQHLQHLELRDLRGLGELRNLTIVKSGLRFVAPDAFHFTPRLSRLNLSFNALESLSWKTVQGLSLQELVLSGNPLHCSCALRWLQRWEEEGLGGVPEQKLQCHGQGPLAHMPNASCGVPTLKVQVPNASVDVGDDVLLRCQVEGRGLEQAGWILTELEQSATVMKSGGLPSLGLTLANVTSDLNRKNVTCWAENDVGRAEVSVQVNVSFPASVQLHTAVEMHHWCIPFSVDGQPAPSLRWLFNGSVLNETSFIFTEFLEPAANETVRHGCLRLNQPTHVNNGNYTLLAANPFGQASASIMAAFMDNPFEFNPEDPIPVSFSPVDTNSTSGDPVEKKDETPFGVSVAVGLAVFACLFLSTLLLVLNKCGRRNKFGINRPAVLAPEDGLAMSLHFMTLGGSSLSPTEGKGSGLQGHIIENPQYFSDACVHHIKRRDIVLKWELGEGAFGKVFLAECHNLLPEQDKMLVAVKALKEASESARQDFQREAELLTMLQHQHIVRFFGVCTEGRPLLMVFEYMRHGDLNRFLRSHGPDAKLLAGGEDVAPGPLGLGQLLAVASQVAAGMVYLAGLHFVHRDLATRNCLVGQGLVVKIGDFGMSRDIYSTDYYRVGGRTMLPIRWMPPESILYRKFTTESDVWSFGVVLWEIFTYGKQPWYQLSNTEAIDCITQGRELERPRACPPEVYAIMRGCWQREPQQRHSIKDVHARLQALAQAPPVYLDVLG

[9] = target: T3, Aurora kinase A (Homo sapiens) (UniProt O14965); test: Inhibition of human recombinant AurA at 15 nM related to control ULK1
T3 sequence (whole entry): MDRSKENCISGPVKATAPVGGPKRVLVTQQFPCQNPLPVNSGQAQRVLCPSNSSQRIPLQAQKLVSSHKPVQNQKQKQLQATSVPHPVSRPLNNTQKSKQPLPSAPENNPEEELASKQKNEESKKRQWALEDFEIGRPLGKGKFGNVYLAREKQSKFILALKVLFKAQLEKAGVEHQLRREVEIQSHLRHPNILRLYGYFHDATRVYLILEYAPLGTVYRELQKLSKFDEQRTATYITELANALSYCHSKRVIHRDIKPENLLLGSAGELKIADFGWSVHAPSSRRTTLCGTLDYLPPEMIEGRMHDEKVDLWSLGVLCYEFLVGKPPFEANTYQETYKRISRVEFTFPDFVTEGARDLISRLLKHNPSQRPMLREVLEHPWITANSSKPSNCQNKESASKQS
In short: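 Panel of 327 recombinant human kinases, each assayed in vitro by radiometric activity assay in duplicate at a single inhibitor concentration per compound, chosen with reference to its ULK1 inhibition. Activity remaining was expressed as percent of vehicle control, and percent inhibition was calculated as 100 minus percent activity remaining.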

[10] = target: Dual specificity tyrosine-phosphorylation-regulated kinase 1B (Homo sapiens) (UniProt Q9Y463); test: Inhibition of human recombinant DYRK1B at 15 nM in presence of ATP by radiometric assay relative to control
Dual specificity tyrosine-phosphorylation-regulated kinase 1B (Homo sapiens), sequence (Q9Y463 whole entry, looked up): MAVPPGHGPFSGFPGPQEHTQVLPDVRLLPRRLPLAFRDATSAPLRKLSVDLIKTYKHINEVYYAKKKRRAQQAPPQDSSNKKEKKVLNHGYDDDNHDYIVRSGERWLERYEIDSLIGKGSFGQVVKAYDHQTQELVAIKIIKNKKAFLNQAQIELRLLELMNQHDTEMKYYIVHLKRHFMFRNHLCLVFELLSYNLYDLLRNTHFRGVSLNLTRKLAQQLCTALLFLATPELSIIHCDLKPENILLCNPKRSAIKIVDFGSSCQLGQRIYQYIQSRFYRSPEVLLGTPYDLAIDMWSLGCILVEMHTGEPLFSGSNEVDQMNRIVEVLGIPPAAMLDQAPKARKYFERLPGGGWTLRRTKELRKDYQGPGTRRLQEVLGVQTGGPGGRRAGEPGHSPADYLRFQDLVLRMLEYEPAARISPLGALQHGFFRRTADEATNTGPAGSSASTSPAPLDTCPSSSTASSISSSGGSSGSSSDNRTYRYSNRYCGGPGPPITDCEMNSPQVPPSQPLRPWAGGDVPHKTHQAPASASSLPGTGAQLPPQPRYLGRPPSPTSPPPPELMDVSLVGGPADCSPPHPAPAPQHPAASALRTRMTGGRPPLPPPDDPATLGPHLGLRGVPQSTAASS

[11] = target: G protein-coupled receptor kinase 5 (Homo sapiens) (UniProt P34947); test: Inhibition of human recombinant GPRK5 at 15 nM in presence of ATP by radiometric assay relative to control

Tyrosine-protein kinase Blk (Homo sapiens), sequence (P51451 2-505 limits assumed): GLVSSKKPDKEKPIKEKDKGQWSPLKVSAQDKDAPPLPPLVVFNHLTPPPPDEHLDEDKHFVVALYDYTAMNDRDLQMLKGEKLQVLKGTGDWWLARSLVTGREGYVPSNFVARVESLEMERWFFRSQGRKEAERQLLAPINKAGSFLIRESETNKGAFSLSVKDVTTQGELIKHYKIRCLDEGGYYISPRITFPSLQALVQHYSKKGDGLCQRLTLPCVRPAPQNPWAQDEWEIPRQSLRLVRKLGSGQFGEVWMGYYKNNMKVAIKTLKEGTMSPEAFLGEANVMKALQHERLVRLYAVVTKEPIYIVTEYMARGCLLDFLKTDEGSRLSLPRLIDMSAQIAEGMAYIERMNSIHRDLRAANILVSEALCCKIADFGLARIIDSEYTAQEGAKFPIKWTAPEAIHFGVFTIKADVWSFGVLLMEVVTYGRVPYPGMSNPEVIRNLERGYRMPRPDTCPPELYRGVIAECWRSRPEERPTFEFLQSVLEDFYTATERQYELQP

inhibition [1] | inhibition [2] | inhibition [3] | fold change (FC) [4] | inhibition [5] | fold change (FC) [6] | inhibition [7] | inhibition [8] | fold change (FC) [9] | inhibition [10] | inhibition [11] | SMILES
17% | 0% | 0% | 0 |  |  |  |  |  |  |  | O=C(N[C@@H](C1CC1)C(F)(F)F)c1cc(-c2cnn3cc(-c4ccc(F)cc4)cnc23)cs1
 |  |  |  | 0% | 0.03 | 24% | 0% | 0.15 | 65% | 0% | CC(C)[C@H](NC(=O)c1cc(-c2cnn3cc(-c4ccc(OCCN5CCCCC5)cc4)cnc23)cs1)C(F)(F)F
